This is an account of results in ChEMBL document CHEMBL4513216, “Probing the Open Global Health Chemical Diversity Library for Multistage-Active Starting Points for Next-Generation Antimalarials” (ACS Infect Dis, 2020).

The data set in a line: Toxicity liver stage against HepG2, at 10uM. Type of data set: cell-based. On the set-up: test concentration 10 uM, cell line HepG2-A16-CD81EGFP. The following applies: human, HepG2-A16-CD81EGFP cells; read-out: INHIBITION
Summed up: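 Uninfected HepG2-A16-CD81EGFP cells, 3 × 10^3 per well, 1536-well, plated on prespotted compound at 10 μM final, parasite-free screening media added to match infected plates; puromycin 10 μM positive, DMSO 0.5% negative; run in parallel with 48 h PbLuc assay at 37 °C, 5% CO2; viability by CellTiter-Glo luminescence, normalized to controls.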
On to `Cc1cc2nc(CO[C@H]3CN(CC4CC4)C[C@H]3F)[nH]c2cc1C`, for which the cytotoxicity at 10 µM worked out at 1.04%.

For `CS(=O)(=O)Nc1ccc([C@H]2OCC(=O)N[C@@H]2CO)cc1`, the cytotoxicity at 10 µM is -5.4%.

As for `O=C1N(Cc2cccnc2)C[C@H]2CN(C3CCOCC3)CCN12`, the cytotoxicity at 10 µM was -9.7%.

Consider `Nc1c(N2CCCC2)ncnc1N1CCOCC1`, for which the cytotoxicity at 10 µM came out at 12.8%.

Regarding `CCOCC1CN(S(=O)(=O)C2CC2)Cc2ncn(CC3CC3)c21` (stereo unspecified), the cytotoxicity at 10 µM is 4.44%.

In the case of `Cc1cccc(CN2CC3(CCN(C(N)=O)CC3)OCC2=O)n1`, the cytotoxicity at 10 µM amounted to 2.17%.

On to `C[C@H]1C[C@@H]2CCN(C(=O)c3cnccn3)C[C@H]2O1`, for which the cytotoxicity at 10 µM was determined as 2.96%.

As to `CC(=O)N1N=C(c2ccccc2)OC1C(=O)NCCC1=CCCCC1` (stereo unspecified), the cytotoxicity at 10 µM was 9.74%.

On to `CCn1ccc(-c2nnc(SCC(=O)Nc3ccc(C)cc3)n2CC)n1`, for which the cytotoxicity at 10 µM was 5.11%.

With `CCn1cc(CN(C)S(=O)(=O)c2cnn(C)c2)cn1`, the cytotoxicity at 10 µM worked out at 8.16%.

`Cc1nc(CN(C)C(=O)CN(C)C)nc2c1CCC(=O)N2CCC(C)C`: the cytotoxicity at 10 µM was -10.5%.

For the molecule `Cc1cc(C)n(CCNCc2cc(-c3ccccc3)c[nH]c2=O)n1`, the cytotoxicity at 10 µM was -2.47%.

In the case of `CC(C)n1nccc1CN1Cc2nccn2CC1c1ccccc1` (stereo unspecified), the cytotoxicity at 10 µM amounted to 5.38%.

As to `O=C(O)c1ccccc1CN1CCCC(Cc2ccn[nH]2)C1` (stereo unspecified), the cytotoxicity at 10 µM turned out to be 2.79%.

As for `Cc1nc2c(c(NCCN3CCOCC3)n1)CCN(C)C2`, the cytotoxicity at 10 µM was 4.09%.

Consider `Cc1cc(C)nc(C2CCCN2c2ccnc(C)n2)n1` (stereo unspecified), for which the cytotoxicity at 10 µM is -16.4%.

On to `Cc1nc[nH]c1CN1CCN(C2CCOCC2)CC(C(N)=O)C1` (stereo unspecified), for which the cytotoxicity at 10 µM is -19.5%.

Take `Cc1ccc(-n2c(SCC(=O)O)nnc2-c2cccc(C)c2)cc1`: the cytotoxicity at 10 µM is -2.05%.

In the case of `CC(=O)N1CCC(Cc2cnc(C(=O)N3CCCC3)cn2)C1` (stereo unspecified), the cytotoxicity at 10 µM was -23.6%.

On to `O=S(=O)(N1CCCCC1)N1CCC(Oc2cnccn2)CC1`, for which the cytotoxicity at 10 µM was -14.1%.

In the case of `CN(C)S(=O)(=O)N1CCN(Cc2ccnc(N3CCCC3)n2)CC1`, the cytotoxicity at 10 µM is -4.42%.

Turning to `O=C(CN(Cc1cccs1)C1CCS(=O)(=O)C1)NCC1CCCCC1` (stereo unspecified), the cytotoxicity at 10 µM amounted to 0.611%.

Take `CCN(Cc1ccc(N(C)C)cc1)S(=O)(=O)c1cc(Br)ccc1OC`: the cytotoxicity at 10 µM amounted to 5.12%.

For the molecule `CCS(=O)(=O)NCC(=O)N(C1CC1)C1Cc2ccccc2C1`, the cytotoxicity at 10 µM amounted to 4.25%.

In the case of `O=C(OCc1ccccc1)c1cccc(NC(=O)C2COCCO2)c1` (stereo unspecified), the cytotoxicity at 10 µM was -0.488%.

Take `Cc1cnc(C(=O)NCC(c2ccc(C)o2)N2CCOCC2)cn1` (stereo unspecified): the cytotoxicity at 10 µM was -7.2%.

For the molecule `CNC(=O)CCS(=O)(=O)Cc1coc(-c2ccc(F)cc2)n1`, the cytotoxicity at 10 µM is -3%.

With `Cc1cc2c(o1)CC(C)(C)CC2NC(=O)CNC(=O)C1CC1` (stereo unspecified), the cytotoxicity at 10 µM turned out to be 4.57%.

As to `COCc1noc(-c2nn(-c3ccc(F)cc3)c3c2CCC3)n1`, the cytotoxicity at 10 µM was found to be 2.87%.

As to `N#Cc1ccc(NCc2cccc(COC3CCOCC3)c2)nc1`, the cytotoxicity at 10 µM amounted to 32.4%.

For the molecule `c1cc(CN2CCSC3(CCCCC3)C2)no1`, the cytotoxicity at 10 µM turned out to be 0.807%.

In the case of `CS(=O)(=O)c1nccn1CCOc1ccccc1F`, the cytotoxicity at 10 µM was determined as 4.05%.

Consider `CC(CO)N(C)C(=O)c1cn(-c2ccc(Br)cc2)cn1` (stereo unspecified), for which the cytotoxicity at 10 µM is -2.87%.

As to `c1cncc(N2CCCn3nnc(CN4CCOCC4)c3C2)c1`, the cytotoxicity at 10 µM amounted to 2.46%.

Regarding `CC(C)NC(=O)N1CCC2(CC(=O)N(c3cccc(F)c3)C2)C1` (stereo unspecified), the cytotoxicity at 10 µM was determined as 3.46%.

`CCC1CN(C(=O)c2ncccc2O)CCC(=O)N1Cc1ccccc1` (stereo unspecified): the cytotoxicity at 10 µM turned out to be 3.2%.

For `O=C(CC(F)(F)F)N1CCCC(c2nccn2Cc2ccncc2)C1` (stereo unspecified), the cytotoxicity at 10 µM was 3.22%.

As to `N[C@@H]1CC[C@@H](Nc2nccc(CCC(F)(F)F)n2)C1`, the cytotoxicity at 10 µM was -3.73%.

With `CCN(Cc1noc(C2CCC2)n1)C(=O)c1cnc2ccccc2c1`, the cytotoxicity at 10 µM was 8.59%.

On to `COCCN1CCC(CNC(=O)Nc2ccc(F)c(Cl)c2)C1` (stereo unspecified), for which the cytotoxicity at 10 µM amounted to 2.59%.

Consider `Cc1cc(C(=O)N2CC(O)CO2)c2cccc(C)c2n1` (stereo unspecified), for which the cytotoxicity at 10 µM came to 7.13%.

Consider `CN(Cc1cccc(O)c1)C(=O)c1ccc(CCC(C)(C)O)cc1`, for which the cytotoxicity at 10 µM is 3.58%.

For the molecule `Cc1nc(CN(C)C(=O)C2CC(=O)N(c3cccc(O)c3)C2)cs1` (stereo unspecified), the cytotoxicity at 10 µM is -0.968%.

Regarding `O[C@@]1(CNCCCOc2cccnc2)CCCN2CCCC[C@@H]21`, the cytotoxicity at 10 µM was found to be 3.42%.

Consider `Cc1cc(C)c(C#N)c(NCCSc2nncn2C)n1`, for which the cytotoxicity at 10 µM is -1.01%.

As for `CN1C[C@@H](NC(=O)C(C)(C)C)C[C@H]1C(=O)NCc1ncc[nH]1`, the cytotoxicity at 10 µM is 0.452%.

Regarding `CC(C)(C)N1CC(C(=O)NCc2nc(C3CCCCC3)no2)CC1=O` (stereo unspecified), the cytotoxicity at 10 µM is 1.08%.

On to `CSc1ccc(C(=O)N2CCCC(Nc3ccc(F)cc3)C2)cc1` (stereo unspecified), for which the cytotoxicity at 10 µM is -11.4%.

As for `Cc1c(C(=O)N(C)C)cccc1N(C)S(C)(=O)=O`, the cytotoxicity at 10 µM turned out to be 8.19%.

As for `COCc1c(C(=O)NC2CCCC2)nnn1-c1ccc(C)cc1`, the cytotoxicity at 10 µM came to 5.97%.

Regarding `CC(C(=O)NC1CC1)N1CCN(Cc2ccn(C)c(=O)c2)CC1` (stereo unspecified), the cytotoxicity at 10 µM is -5.57%.

As to `Cc1cc(C)cc(C(=O)Nc2cn[nH]c2)c1`, the cytotoxicity at 10 µM was -6.57%.

Consider `Cc1ncccc1CNCC1CCCN1c1cccnn1` (stereo unspecified), for which the cytotoxicity at 10 µM is -14.2%.

On to `Cc1cc(F)ccc1CNCc1cccc(C(=O)N2CCCC2)c1`, for which the cytotoxicity at 10 µM was -10.8%.

Regarding `Cc1noc(C2CCN(C(=O)c3cc(Br)ccc3F)CC2)n1`, the cytotoxicity at 10 µM was -6.14%.

Regarding `CN(Cc1ccco1)C(=O)CN1CCCCC1Cn1cncn1` (stereo unspecified), the cytotoxicity at 10 µM came to 3.61%.

For the molecule `COC(=O)N1CCCN(C(=O)c2cccc3cccnc23)CC1`, the cytotoxicity at 10 µM stood at 8.33%.

Turning to `CC1CN(CC(=O)N2CCCC2)CCN1c1ccc2nncn2n1` (stereo unspecified), the cytotoxicity at 10 µM is -5.46%.

As to `COc1ccccc1CC(=O)NS(=O)(=O)c1cncc(Br)c1`, the cytotoxicity at 10 µM was -12.7%.

Consider `COc1cccc(C(=O)N2CCCCC2CNC(N)=O)c1` (stereo unspecified), for which the cytotoxicity at 10 µM was -7.03%.

As for `CCOc1ccc(C#N)cc1NCC(=O)Nc1cc(C)no1`, the cytotoxicity at 10 µM was -6.67%.

Consider `O=C(CN1CCCC(Cn2cncn2)C1)NCCOc1ccccc1` (stereo unspecified), for which the cytotoxicity at 10 µM turned out to be 5.61%.

For `CC(C)c1nc(CCNC(=O)NCc2ccnc(N(C)C)c2)cs1`, the cytotoxicity at 10 µM is -4.69%.

As for `CCc1nc(C2CCCN(C(=O)c3ccc(OC(C)C)nc3)C2)no1` (stereo unspecified), the cytotoxicity at 10 µM was determined as 3.25%.

As to `CNC(=O)CN1CCC(NC(=O)N(C)Cc2cc(C)on2)CC1`, the cytotoxicity at 10 µM is -0.626%.

On to `O=C(CC1CC2(CCN(CC3CC3)CC2)Oc2ccccc21)NC1CC1` (stereo unspecified), for which the cytotoxicity at 10 µM is 8.5%.

With `CCC1=N[C@@]2(CC[C@@H]3CN(CC4CC4)C[C@@H]32)C(=O)N1CC`, the cytotoxicity at 10 µM worked out at 6.56%.

As to `CN1CCCc2c1nc1c(c2N)CCCC1`, the cytotoxicity at 10 µM turned out to be 11.2%.

Consider `CN(C)C(=O)CO[C@H]1CN(Cc2cccc(C#N)c2)[C@@H]2COC[C@H]12`, for which the cytotoxicity at 10 µM worked out at 11.4%.

`CN(Cc1cn2c(n1)CN(C(=O)c1ccc[nH]1)CC2)Cc1ccco1`: the cytotoxicity at 10 µM is -3.55%.

With `CCC=C(C)C(=O)N1CSCC1C(=O)NC1=NCCS1` (stereo unspecified), the cytotoxicity at 10 µM came out at 11.8%.
